Reference: ChEMBL document CHEMBL1158182, “Antifungal activity of chalcones: a mechanistic study using various yeast strains” (Eur J Med Chem, 2008)
Converted amounts (≈) assume the structure as drawn.

Key:
Assay type in all cases: functional
[1] = system: Ogataea angusta; test: Antifungal activity against Hansenula polymorpha CD3 with ade1 leu2 cds3 genotype by agar dilution method
Method in brief: (§1)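 H. polymorpha strains were tested by agar dilution on rich YPD agar at 37 °C. Compound stocks in 96% EtOH were mixed into the medium to give […]. Cells were suspended in water, serially diluted to 10^9, 10^7, 10^5 and 10^3 cells/ml, and applied to the agar with a metal replicator. MIC was read from growth.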

[2] = system: Kluyveromyces lactis; test: Antifungal activity against Kluyveromyces lactis 1-6A with MATalpha uraA lys arg genotype by agar dilution method
Method in brief: (§2)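 S. cerevisiae and K. lactis strains were tested by agar dilution on rich YPD agar at 30 °C. Compound stocks in 96% EtOH were added to the medium to give […]. Cells were suspended in water, serially diluted to 10^9–10^3 cells/ml, and plated with a metal replicator. MIC was read from growth.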

[3] = system: Ogataea angusta; test: Antifungal activity against Hansenula polymorpha CRD2 with leu2 CDR2 genotype by agar dilution method; method in brief: as §1
[4] = system: Saccharomyces cerevisiae; test: Antifungal activity against haploid Saccharomyces cerevisiae 2180 by agar dilution method; method in brief: as §2
[5] = system: Saccharomyces cerevisiae; test: Antifungal activity against diploid Saccharomyces cerevisiae PV-2 by agar dilution method
Method in brief: (§3)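 MICs by agar dilution on rich YPD medium. Compounds were added from 96% EtOH stocks to give final agar concentrations of 20 to 50 (units as printed in the source). Cells were suspended in water, serially diluted to 10^9, 10^7, 10^5 and 10^3 cells/ml, and spotted onto agar with a metal replicator. Incubation was at 37 °C for H. polymorpha and 30 °C for S. cerevisiae.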

[6] = system: Ogataea angusta; test: Antifungal activity against Hansenula polymorpha AU05 with ade3 ura3 genotype by agar dilution method; method in brief: as §1
[7] = system: Ogataea angusta; test: Antifungal activity against Hansenula polymorpha CD1 with ade1 leu2 cds1 genotype by agar dilution method; method in brief: as §1
[8] = system: Saccharomyces cerevisiae; test: Antifungal activity against haploid Saccharomyces cerevisiae YSH1171 by agar dilution method; method in brief: as §2
[9] = system: Saccharomyces cerevisiae; test: Antifungal activity against haploid Saccharomyces cerevisiae 10560-6B by agar dilution method; method in brief: as §2
[10] = system: Saccharomyces cerevisiae; test: Antifungal activity against diploid Saccharomyces cerevisiae 1a by agar dilution method; method in brief: as §2
[11] = system: Ogataea angusta; test: Antifungal activity against Hansenula polymorpha AS1 with arg1 gsh2delta genotype by agar dilution method; method in brief: as §1
[12] = system: Kluyveromyces lactis; test: Antifungal activity against Kluyveromyces lactis 2-19B with MATalpha ura lys arg genotype by agar dilution method; method in brief: as §2
[13] = system: Ogataea angusta; test: Antifungal activity against Hansenula polymorpha R3 with rgh3 genotype by agar dilution method; method in brief: as §1
[14] = system: Saccharomyces cerevisiae; test: Antifungal activity against diploid Saccharomyces cerevisiae 29a by agar dilution method; method in brief: as §2
[15] = system: Ogataea angusta; test: Antifungal activity against Hansenula polymorpha 2b with arg1 ade1 leu2 genotype by agar dilution method; method in brief: as §1
[16] = system: Saccharomyces cerevisiae; test: Antifungal activity against haploid Saccharomyces cerevisiae Sigma 1278b by agar dilution method; method in brief: as §2
[17] = system: Ogataea angusta; test: Antifungal activity against Hansenula polymorpha CD2 with ade1 leu2 cds2 genotype by agar dilution method; method in brief: as §1
[18] = system: Ogataea angusta; test: Antifungal activity against Hansenula polymorpha 2a with arg1 leu2 ura3 cys1 genotype by agar dilution method; method in brief: as §1
[19] = system: Saccharomyces cerevisiae; test: Antifungal activity against haploid Saccharomyces cerevisiae 1169 by agar dilution method; method in brief: as §2
[20] = system: Ogataea angusta; test: Antifungal activity against Hansenula polymorpha D22 with arg1/arg1 ade1/ADE1 leu2/leu2 URA3/ura3 CYS1/cys1 genotype by agar dilution method; method in brief: as §1
[21] = system: Ogataea angusta; test: Antifungal activity against Hansenula polymorpha WT1 with ade1 ura3 genotype by agar dilution method; method in brief: as §1
[22] = system: Saccharomyces cerevisiae; test: Antifungal activity against haploid Saccharomyces cerevisiae 1S by agar dilution method; method in brief: as §2
[23] = system: Ogataea angusta; test: Antifungal activity against Hansenula polymorpha WT2 with ade1 met6 genotype by agar dilution method; method in brief: as §1
[24] = system: Ogataea angusta; test: Antifungal activity against Hansenula polymorpha M2 with met2 genotype by agar dilution method; method in brief: as §1
[25] = system: Kluyveromyces lactis; test: Antifungal activity against Kluyveromyces lactis 2-18B with MATalpha metA1 ura3 leu2 genotype by agar dilution method; method in brief: as §2
[26] = system: Ogataea angusta; test: Antifungal activity against Hansenula polymorpha MC1 with met2 cys1 genotype by agar dilution method; method in brief: as §1
[27] = system: Saccharomyces cerevisiae; test: Antifungal activity against diploid Saccharomyces cerevisiae PV-3 by agar dilution method; method in brief: as §3
[28] = system: Saccharomyces cerevisiae; test: Antifungal activity against haploid Saccharomyces cerevisiae YSH1170 by agar dilution method; method in brief: as §2
[29] = system: Ogataea angusta; test: Antifungal activity against Hansenula polymorpha M4 with met4 genotype by agar dilution method; method in brief: as §1
[30] = system: Ogataea angusta; test: Antifungal activity against Hansenula polymorpha WA1 with ade1 leu2 gsh1 genotype by agar dilution method; method in brief: as §3
[31] = system: Saccharomyces cerevisiae; test: Antifungal activity against haploid Saccharomyces cerevisiae FY4 by agar dilution method; method in brief: as §2
[32] = system: Saccharomyces cerevisiae; test: Antifungal activity against haploid Saccharomyces cerevisiae D3C by agar dilution method; method in brief: as §3
[33] = system: Ogataea angusta; test: Antifungal activity against Hansenula polymorpha CTA1 with leu2 cat1 genotype by agar dilution method; method in brief: as §3

Compound	MIC [1] [µg/mL]	MIC [2] [µg/mL]	MIC [3] [µg/mL]	MIC [4] [µg/mL]	MIC [6] [µg/mL]	MIC [7] [µg/mL]	MIC [8] [µg/mL]	MIC [9] [µg/mL]	MIC [10] [µg/mL]	MIC [11] [µg/mL]	MIC [12] [µg/mL]	MIC [13] [µg/mL]	MIC [14] [µg/mL]	MIC [15] [µg/mL]	MIC [16] [µg/mL]	MIC [17] [µg/mL]	MIC [18] [µg/mL]	MIC [19] [µg/mL]	MIC [20] [µg/mL]	MIC [21] [µg/mL]	also measured
O=C(/C=C/c1ccc(O)cc1)c1ccc(Cl)cc1	> 40	> 40	40 (≈ 155 µM)	> 40	> 40	> 40	> 40	> 40	35 (≈ 135 µM)	30 (≈ 116 µM)	35 (≈ 135 µM)	40 (≈ 155 µM)	> 40	> 40	> 40	> 40	35 (≈ 135 µM)	> 40	> 40	> 40	MIC [5]: 35 µg/mL (≈ 135 µM); MIC [22]: > 40 µg/mL; MIC [23]: > 40 µg/mL; MIC [24]: > 40 µg/mL; MIC [25]: 35 µg/mL (≈ 135 µM); MIC [26]: 30 µg/mL (≈ 116 µM); MIC [27]: 35 µg/mL (≈ 135 µM); MIC [28]: > 40 µg/mL; MIC [29]: > 40 µg/mL; MIC [30]: 30 µg/mL (≈ 116 µM); MIC [31]: > 40 µg/mL
COc1ccc(/C=C/C(=O)c2ccccc2)cc1O	> 40	25 (≈ 98.3 µM)	> 40	> 40	> 40	> 40	> 40	> 40	> 40	30 (≈ 118 µM)	25 (≈ 98.3 µM)	> 40	> 40	> 40	> 40	> 40	30 (≈ 118 µM)	> 40	> 40	> 40	MIC [22]: > 40 µg/mL; MIC [23]: > 40 µg/mL; MIC [24]: > 40 µg/mL; MIC [25]: 25 µg/mL (≈ 98.3 µM); MIC [26]: 30 µg/mL (≈ 118 µM); MIC [28]: 35 µg/mL (≈ 138 µM); MIC [29]: > 40 µg/mL; MIC [30]: 30 µg/mL (≈ 118 µM); MIC [31]: > 40 µg/mL
O=C(/C=C/c1cccc(O)c1)c1ccc(Cl)cc1	< 20	< 20	< 20	16 (≈ 61.8 µM)	25 (≈ 96.6 µM)	< 20	18 (≈ 69.6 µM)	15 (≈ 58 µM)	20 (≈ 77.3 µM)	< 20	< 20	< 20	25 (≈ 96.6 µM)	25 (≈ 96.6 µM)	15 (≈ 58 µM)	< 20	< 20	20 (≈ 77.3 µM)	< 20	25 (≈ 96.6 µM)	MIC [32]: 20 µg/mL (≈ 77.3 µM); MIC [5]: 18 µg/mL (≈ 69.6 µM); MIC [33]: 25 µg/mL (≈ 96.6 µM); MIC [22]: 20 µg/mL (≈ 77.3 µM); MIC [23]: < 20 µg/mL; MIC [24]: 25 µg/mL (≈ 96.6 µM); MIC [25]: < 20 µg/mL; MIC [26]: < 20 µg/mL; MIC [27]: 15 µg/mL (≈ 58 µM); MIC [28]: 15 µg/mL (≈ 58 µM); MIC [29]: 25 µg/mL (≈ 96.6 µM); MIC [31]: 18 µg/mL (≈ 69.6 µM)
